The test system of series [1] is Intestine. Put plainly: Drug uptake in ICR mouse intestine assessed per organ at 370 kBq/100 ul, iv at 30 mins by gamma-counting analysis. It is filed as ADME, organism-based. Conditions: in vivo, 0.5 h. A digest of the protocol:
(§1)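 Male ICR mice (5 weeks, about 20 g) got 18F tracer in saline (370 KBq per 100 μL) via tail vein; n = 5 per time point, killed at 2, 10, 30, 60 min. Organs removed and γ-counted against diluted injectate; expressed as % injected dose per organ.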

Series [2] relates to Brain. The series can be described thus: Ratio of drug uptake in brain at 2 mins to drug uptake in brain at 60 mins in ICR mouse at 370 KBq/100 ul, iv. It is filed as ADME, organism-based. The following applies: in vivo. Summed up: (§2)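 Normal male ICR mice (5 weeks, about 20 g) received the ¹⁸F tracer in saline (370 KBq per 100 μL) by tail-vein injection. Groups of n = 5 were killed at 2, 10, 30 and 60 min. Organs were removed, weighed and γ-counted against diluted aliquots of the injectate, giving % dose per gram. Stomach and intestine were expressed per organ. The brain ratio is 2 min/60 min uptake. Values are mean ± SD.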

Series [3] concerns Liver. Put plainly: Drug uptake in ICR mouse liver at 370 kBq/100 ul, iv at 10 mins by gamma-counting analysis. It is filed as ADME, organism-based. The following applies: in vivo. Summed up: (§3)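 Male ICR mice (5 weeks, about 20 g) got 18F tracer in saline (370 KBq per 100 μL) via tail vein; n = 5 per time point, killed at 2, 10, 30, 60 min. Organs weighed and γ-counted; percent dose per gram wet tissue from comparison with diluted injectate aliquots.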

In a further series the test system is Kidney. The series can be described thus: Drug uptake in ICR mouse kidney at 370 kBq/100 ul, iv at 2 mins by gamma-counting analysis. It is filed as ADME, organism-based. The following applies: in vivo. A digest of the protocol: as §3
Series [4] relates to Stomach. The series can be described thus: Drug uptake in ICR mouse stomach assessed per organ at 370 kBq/100 ul, iv at 30 mins by gamma-counting analysis. Conditions: in vivo, 0.5 h. It is filed as ADME, organism-based. Summed up:
as §1

The test system of series [5] is Heart. The series can be described thus: Drug uptake in ICR mouse heart at 370 kBq/100 ul, iv at 60 mins by gamma-counting analysis. Format: ADME, organism-based. The following applies: in vivo, 1 h. A digest of the protocol:
as §3

Series [6] in a line: n-Octanol-PBS buffer partition coefficient, log D of the compound at 1.5 MBq after 3 mins at pH 7.4. It is filed as physicochemical. A digest of the protocol: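 The tracer was partitioned between n-octanol and PBS by vortexing for 3 min at room temperature, then centrifuged for 5 min at 3000 rpm. Samples of the octanol (50 μL) and aqueous (500 μL) layers were counted. log D is the log of the octanol/PBS counts-per-gram ratio. The octanol layer was repartitioned until values were consistent. Measured in triplicate and repeated three times.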

The subject of series [7] is Spleen. The series can be described thus: Drug uptake in ICR mouse spleen at 370 kBq/100 ul, iv at 30 mins by gamma-counting analysis. Format: ADME, organism-based. Conditions: in vivo, 0.5 h. Summed up:
as §3

In series [8] the test system is Heart. The series can be described thus: Drug uptake in ICR mouse heart at 370 kBq/100 ul, iv at 30 mins by gamma-counting analysis. It is filed as ADME, organism-based. The following applies: in vivo, 0.5 h. A digest of the protocol:
as §3

Another series has as its system Bone. Put plainly: Drug uptake in ICR mouse bone at 370 kBq/100 ul, iv at 30 mins by gamma-counting analysis. Conditions: in vivo, 0.5 h. It is filed as ADME, organism-based, Bone element. A digest of the protocol:
as §3

Series [9] relates to Spleen. The series can be described thus: Drug uptake in ICR mouse spleen at 370 kBq/100 ul, iv at 2 mins by gamma-counting analysis. The following applies: in vivo. It is filed as ADME, organism-based. A digest of the protocol: as §3
The subject of series [10] is Intestine. Put plainly: Drug uptake in ICR mouse intestine assessed per organ at 370 kBq/100 ul, iv at 60 mins by gamma-counting analysis. It is filed as ADME, organism-based. Conditions: in vivo, 1 h. Summed up: as §1
Series [11] has as its system Liver. The series can be described thus: Drug uptake in ICR mouse liver at 370 kBq/100 ul, iv at 2 mins by gamma-counting analysis. It is filed as ADME, organism-based. The following applies: in vivo. A digest of the protocol:
as §3

The subject of series [12] is Lung. The series can be described thus: Drug uptake in ICR mouse lung at 370 kBq/100 ul, iv at 2 mins by gamma-counting analysis. Format: ADME, organism-based. The following applies: in vivo. Summed up: as §3
In series [13] the test system is Lung. The series can be described thus: Drug uptake in ICR mouse lung at 370 kBq/100 ul, iv at 60 mins by gamma-counting analysis. It is filed as ADME, organism-based. Conditions: in vivo, 1 h. A digest of the protocol: as §3
Series [14] has as its system Brain. Put plainly: Drug uptake in ICR mouse brain at 370 kBq/100 ul, iv at 60 mins by gamma-counting analysis. It is filed as ADME, organism-based. The following applies: in vivo, 1 h. Summed up: as §3
The test system of series [15] is Lung. The series can be described thus: Drug uptake in ICR mouse lung at 370 kBq/100 ul, iv at 10 mins by gamma-counting analysis. The following applies: in vivo. Format: ADME, organism-based. Summed up:
as §3

Series [16] relates to Heart. The series can be described thus: Drug uptake in ICR mouse heart at 370 kBq/100 ul, iv at 2 mins by gamma-counting analysis. Format: ADME, organism-based. Conditions: in vivo. A digest of the protocol:
as §3

Series [17] relates to Blood. The series can be described thus: Drug uptake in ICR mouse blood at 370 kBq/100 ul, iv at 60 mins by gamma-counting analysis. The following applies: in vivo, 1 h. It is filed as ADME, organism-based. Summed up: as §3
For series [18], the system named is Stomach. Put plainly: Drug uptake in ICR mouse stomach assessed per organ at 370 kBq/100 ul, iv at 60 mins by gamma-counting analysis. It is filed as ADME, organism-based. Conditions: in vivo, 1 h. Summed up:
as §2

Series [19] deals with Blood. The series can be described thus: Drug uptake in ICR mouse blood at 370 kBq/100 ul, iv at 30 mins by gamma-counting analysis. Format: ADME, organism-based. Conditions: in vivo, 0.5 h. Summed up:
as §3

The subject of series [20] is Spleen. Put plainly: Drug uptake in ICR mouse spleen at 370 kBq/100 ul, iv at 10 mins by gamma-counting analysis. It is filed as ADME, organism-based. The following applies: in vivo. Summed up:
as §3

With `CNc1ccc(-c2nc3cc(OCCOCCOCC[18F])ccc3o2)cn1`, the Drug uptake turned out to be 28.65 %ID in the series with Intestine [1]; 9.32 % ID/g in the series with Liver [3]; 8.51 % ID/g in the series on Kidney; 12.93 %ID with Stomach [4]; 2.5 % ID/g in the series on Heart [5]; 2.18 % ID/g in the series with Spleen [7]. Moreover, the Drug uptake is reported as 3.16 % ID/g in the series with Heart [8]; 2.46 % ID/g with Bone; 4.13 % ID/g in the series on Spleen [9]; 25.16 %ID with Intestine [10]; 14.22 % ID/g with Liver [11]; 5.3 % ID/g in the series on Lung [12]. The Drug uptake with Lung [13] is recorded as 2.34 % ID/g; in the series on Brain [14], 1.78 % ID/g; with Lung [15] it was 3.15 % ID/g; in the series on Heart [16] it was 5.5 % ID/g; with Blood [17] it was 2.74 % ID/g; in the series on Stomach [18], 12.02 %ID. The Drug uptake with Blood [19] amounted to 3.16 % ID/g; in the series with Spleen [20], 2.64 % ID/g. Also, the Ratio with Brain [2] worked out at 2.28. For the same molecule, the logD (as a rule, the decadic logarithm of the distribution of all forms, ionised or not, between an organic phase and buffer at a given pH) at 0.05 h in [6] turned out to be 2.86.

These data come from ChEMBL document CHEMBL2177098, “Synthesis and evaluation of novel ¹⁸F labeled 2-pyridinylbenzoxazole and 2-pyridinylbenzothiazole derivatives as ligands for positron emission tomography (PET) imaging of β-amyloid plaques” (J Med Chem, 2012).
